# According to ChEMBL document CHEMBL5715960, “Epigenetic Co-Deregulation of EZH2/TET1 is a Senescence-Countering, Actionable Vulnerability in Triple-Negative Breast Cancer” (Theranostics, 2019):
# Active and inactive are the calls of the source. No cut-off for these calls is given here.
# Tests used:
# [1] = system: BT-474; test: Cytotoxicity against human BT-474 cells at 0.5 to 2 uM for 2 days by Guava viacount assay; type: toxicity, cell-based; settings: bt-474, 48 h, dose 0.5-2 µM, time 2 day
# Procedure, shortened: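 Cells plated at 2 × 10^4 (24-well) or 1 × 10^5 (12-well), exposed to a range of GSK343 concentrations for 2 days against DMSO solvent control; cell number and viability read by Guava ViaCount flow cytometry, relative to DMSO. Triplicate; mean ± SD.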
# [2] = system: MDA-MB-231; test: Effect on human MDA-MB-231 cells assessed as apoptotic phenotype by measuring increase in BIM expression level at 2 uM in presence of adriamycin by immunoblot analysis; type: functional, cell-based
# Procedure, shortened: (§1)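 Immunoblot of cell lysates after 0.05 µg/ml adriamycin alone, with 2 µM GSK343, or DMSO. α-Tubulin and total H3 used as loading controls.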
# [3] = system: MDA-MB-231; test: Effect on human MDA-MB-231 cells assessed as increase in TET1 protein level by qRT-PCR analysis
# [4] = system: MDA-MB-231; test: Upregulation of […] signalling in human MDA-MB-231 cells at 2 uM for 2 days by immunoblot analysis; type: functional, cell-based; settings: time 2.0 day
# [5] = system: MDA-MB-231; test: Upregulation of TP53 gene in human MDA-MB-231 cells at 2 uM by qRT-PCR analysis; type: functional, cell-based
# Procedure, shortened: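 Relative transcript levels measured by qRT-PCR in cells treated with 2 µM inhibitor, normalised to DMSO-treated control cells. Triplicate experiments unless stated otherwise; mean ± SD reported; unpaired two-tailed Student's t-test at p < 0.05.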
# [6] = system: MDA-MB-231; test: Effect on human MDA-MB-231 cells expressing shTET1 assessed as reduction in PCNA by immunoblot analysis; type: functional, cell-based
# [7] = system: MDA-MB-231; test: Effect on […] in human MDA-MB-231 cells assessed as repression in TET1 promoter EZH2 by ChiP-qPCR analysis; type: functional, cell-based
# Procedure, shortened: (§2)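 Cells treated with GSK343 or DMSO; chromatin immunoprecipitated with anti-EZH2 or anti-H3K27me3 antibody and quantified by qPCR with primers for the TET1 promoter; input as internal control, IgG as negative control.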
# [8] = system: MDA-MB-436; test: Effect on human MDA-MB-436 cells assessed as apoptotic phenotype by measuring increase in p53 expression level at 2 uM in presence of adriamycin by immunoblot analysis; type: functional, cell-based; procedure, shortened: as §1
# [9] = system: MDA-MB-231; test: Effect on […] in human MDA-MB-231 cells assessed as repression in TET1 promoter H3K27me3 by ChiP-qPCR analysis; type: functional, cell-based; procedure, shortened: as §2
# [10] = system: MDA-MB-436; test: Antiproliferative activity in human MDA-MB-436 cells assessed as increase in SA-beta-gal positive cells at 2 uM for 5 days by SA-beta-gal staining analysis; type: functional, cell-based; settings: time 5.0 day
# Procedure, shortened: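 GSK343 2 µM or DMSO for 5 days, then chromogenic SA-β-gal staining and counting of positive cells. Triplicate; mean ± SD.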
# [11] = system: MDA-MB-436; test: Antiproliferative activity in human MDA-MB-436 cells assessed as increase in C12FDG based fluorescent SA-beta-gal positive cells at 2 uM in presence of adriamycin by FACS analysis; type: functional, cell-based
# Procedure, shortened: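 Cells given 0.005 µg/ml adriamycin with or without 2 µM GSK343, or DMSO; SA-β-gal activity detected with C12FDG fluorescent substrate by flow cytometry, reported as percent positive cells. Mean ± SD.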
# [12] = system: BT-474; test: Antiproliferative activity against human BT-474 cells assessed as increase in global H3K9me3 expression level by immunoblot analysis; type: toxicity, cell-based
# Procedure, shortened: (§3)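 Cells exposed to GSK343 at 2 µM (standard level unless stated otherwise), lysed and immunoblotted; α-tubulin and total H3 as loading controls.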
# [13] = system: MCF7; test: Effect on human MCF7 cells assessed as increase in TET1 transcription by qRT-PCR analysis; type: functional, cell-based
# Procedure, shortened: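 qRT-PCR of TET1, TET2 and TET3 transcripts in breast cancer cells exposed to GSK343 (2 µM unless otherwise indicated), shown relative to DMSO-treated cells. Mean ± SD, triplicate unless stated.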
# [14] = system: MDA-MB-436; test: Induction of apoptosis in human MDA-MB-436 cells xenografted in Crl:NU-Foxn1-nu/nu mouse assessed as apoptotic cells in tumor administered at 5 mg/kg, ip in presence of adriamycin treated for 21 days by TUNEL staining analysis; type: functional, organism-based; settings: time 21.0 day
# Procedure, shortened: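 TUNEL staining of xenograft tumor sections. Dosing started when tumors reached about 50 mm3: twice-weekly intraperitoneal GSK343 5 mg/kg, adriamycin 1 mg/kg, the combination, or DMSO solvent control, for 21 days.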
# [15] = system: MDA-MB-436; test: Upregulation of […] signalling in human MDA-MB-436 cells at 2 uM for 2 days by immunoblot analysis; type: functional, cell-based; settings: time 2.0 day
# [16] = system: MDA-MB-436; test: Downregulation of EZH2 in human MDA-MB-436 cells at 2 uM for 2 days by immunoblot analysis; type: functional, cell-based; settings: time 2.0 day
# [17] = system: MCF7; test: Antiproliferative activity against human MCF7 cells assessed as increase in global H3K9me3 expression level by immunoblot analysis; type: toxicity, cell-based; procedure, shortened: as §3
# [18] = system: MDA-MB-231; test: Effect on human MDA-MB-231 cells expressing shTET1 assessed as reduction in cyclinA by immunoblot analysis; type: functional, cell-based
# [19] = system: MDA-MB-436; test: Effect on human MDA-MB-436 cells assessed as apoptotic phenotype by measuring increase in PUMA expression level at 2 uM in presence of adriamycin by immunoblot analysis; type: functional, cell-based; procedure, shortened: as §1
# [20] = system: BT-474; test: Induction of cell cycle arrest in human BT-474 cells assessed as accumulation of cells at G1 phase measured at 2 uM by BrdU/PI staining based flow cytometric analysis (reference value: 60.8%); type: functional
# [21] = system: MDA-MB-436; test: Effect on human MDA-MB-436 cells assessed as increase in global 5hmc level by dot analysis; type: functional, cell-based
# Procedure, shortened: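 Global 5hmC measured by dot blot on genomic DNA from cells given GSK343 or carrying EZH2 knock-down, with DMSO or scrambled shRNA as controls. DNA denatured in 0.1 M NaOH at 99 °C for 5 min, then neutralized with ammonium sulfate pH 7.0. 5 µg spotted, UV-crosslinked, probed with anti-5hmC for 1 h at room temperature, ECL detection, dot intensity quantified. Mean ± SD.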
# [22] = system: MDA-MB-436; test: Induction of cell cycle arrest in human MDA-MB-436 cells assessed as accumulation of cells at G1 phase measured at 2 uM by BrdU/PI staining based flow cytometric analysis (reference value: 48.3%); type: functional
# [23] = system: MDA-MB-436; test: Downregulation of EZH2 protein expression in human MDA-MB-436 cells at 2 uM for 2 days by immunoblot analysis; type: functional, cell-based; settings: time 2.0 day
# [24] = system: MDA-MB-436; test: Induction of apoptosis in human MDA-MB-436 cells assessed as increase in accumulation of cells at G1 phase in presence of adriamycin by BrdU/PI-based cell cycle analysis; type: functional
# Procedure, shortened: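 Cell cycle by BrdU/PI staining and flow cytometry, giving G1, S and G2 fractions. Cells received 0.005 µg/ml adriamycin with or without 2 µM GSK343, or DMSO. Mean ± SD.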
# [25] = system: MDA-MB-436; test: Effect on human MDA-MB-436 cells assessed as increase in TET1 mRNA level by qRT-PCR analysis
# [26] = system: MDA-MB-231; test: Effect on human MDA-MB-231 cells assessed as apoptotic phenotype by measuring increase in BAX expression level at 2 uM in presence of adriamycin by immunoblot analysis; type: functional, cell-based; procedure, shortened: as §1
smiles,measurement,setting,value
CCCc1cc(C)[nH]c(=O)c1CNC(=O)c1cc(-c2ccnc(N3CCN(C)CC3)c2)cc2c1cnn2C(C)C,Activity,[1],Non-Toxic
same,Activity,[2],Active
same,Activity,[3],Active
same,Activity,[4],Active
same,Activity,[5],Active
same,Activity,[6],inactive
same,Activity,[7],Active
same,Activity,[8],Active
same,Activity,[9],Active
same,Activity,[10],Active
same,Activity,[11],Active
same,Activity,[12],Non-Toxic
same,Activity,[13],inactive
same,Activity,[14],Active
same,Activity,[15],Active
same,Activity,[16],Active
same,Activity,[17],Non-Toxic
same,Activity,[18],inactive
same,Activity,[19],Active
same,Activity,[20],56.8%
same,Activity,[21],Active
same,Activity,[22],71.1%
same,Activity,[23],Active
same,Activity,[24],Active
same,Activity,[25],Active
same,Activity,[26],Active
